Calls of active or inactive are those of the source. The calls are words filed in the database; no cut-off is given here.
Assays:
Type in all cases: functional, organism-based
Escherichia coli [1] = experiment: Antimicrobial activity against ESBL producing Escherichia coli assessed as resistant isolates by Etest
How it was run: (§1)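 24 ESBL-producing E. coli strains acquired during travel, isolated from post-travel rectal swabs of Swedish travellers. Swabs were enriched in LB broth with cefotaxime 2.5 μg/ml, then plated on MacConkey agar with cefotaxime and ceftazidime discs, overnight at 35°C in room air. ESBL production was confirmed by disc-diffusion synergy test and CTX-M by PCR. Susceptibility was measured by Etest and interpreted per EUCAST guidelines.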

Escherichia coli [2] = experiment: Antimicrobial activity against ESBL producing Escherichia coli assessed as susceptible isolates by Etest; how it was run: as §1
Escherichia coli [3] = experiment: Antimicrobial activity against ESBL producing Escherichia coli assessed as susceptible isolates by Etest in presence of beta-lactamase inhibitor Tazobactam; how it was run: as §1

| Molecule | Activity (Escherichia coli [1]) | Activity (Escherichia coli [2]) | further results |
| --- | --- | --- | --- |
| GENTAMICIN | inactive |  |  |
| O=C1CN(/N=C/c2ccc([N+](=O)[O-])o2)C(=O)N1 |  | Active |  |
| NC[C@H]1O[C@H](O[C@H]2[C@H](O)[C@@H](O[C@H]3O[C@H](CO)[C@@H](O)[C@H](N)[C@H]3O)[C@H](N)C[C@@H]2N)[C@H](N)C[C@@H]1O | inactive |  |  |
| O=C(O)c1cn(C2CC2)c2cc(N3CCNCC3)c(F)cc2c1=O |  | Active |  |
| C[C@@H](O)[C@H]1C(=O)N2C(C(=O)O)=C(S[C@@H]3CN[C@H](C(=O)N(C)C)C3)[C@H](C)[C@H]12 |  | Active |  |
| CCN1CCN(C(=O)N[C@@H](C(=O)N[C@@H]2C(=O)N3[C@@H]2SC(C)(C)[C@@H]3C(=O)O)c2ccccc2)C(=O)C1=O |  |  | Activity (Escherichia coli [3]): Active |
| CC1(C)S[C@@H]2[C@H](/N=C/N3CCCCCC3)C(=O)N2[C@H]1C(=O)O |  | Active |  |
| C[C@@H](O)[C@H]1C(=O)N2C(C(=O)O)=C(SCCNC=N)C[C@H]12 |  | Active |  |
| C[C@@H](O)[C@H]1C(=O)N2C(C(=O)O)=C(S[C@@H]3CN[C@H](C(=O)Nc4cccc(C(=O)O)c4)C3)[C@H](C)[C@H]12 |  | Active |  |
| C[C@@H]1O[C@@H]1P(=O)(O)O | inactive |  |  |
